Results on 22 molecules are retold here after ChEMBL document CHEMBL1141362, “Synthesis and solid-phase purification of anthranilic sulfonamides as CCK-2 ligands” (Bioorg Med Chem Lett, 2007).

Bounds are passed on as bounds.

Series [1] can be described thus: Metabolic stability in rat liver microsomes after 30 mins. It is filed as ADME, Microsome. The note with it: read-out: Stability. The method, boiled down: (§1)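 Compound incubated with human or rat liver microsomes to assess stability toward CYP450 oxidation. The read-out is percent of parent compound remaining after 30 min.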
The nature of series [2]: Metabolic stability in human liver microsomes after 30 mins. It counts as ADME, Microsome. The note with it: read-out: Stability. The essentials: as §1
In general terms: Liver microsomes are vesicles of endoplasmic reticulum, rich in cytochrome P450 enzymes.

In series [3] the target is T1, Gastrin/cholecystokinin type B receptor (Homo sapiens, UniProt P32239).
T1 sequence (P32239 whole entry): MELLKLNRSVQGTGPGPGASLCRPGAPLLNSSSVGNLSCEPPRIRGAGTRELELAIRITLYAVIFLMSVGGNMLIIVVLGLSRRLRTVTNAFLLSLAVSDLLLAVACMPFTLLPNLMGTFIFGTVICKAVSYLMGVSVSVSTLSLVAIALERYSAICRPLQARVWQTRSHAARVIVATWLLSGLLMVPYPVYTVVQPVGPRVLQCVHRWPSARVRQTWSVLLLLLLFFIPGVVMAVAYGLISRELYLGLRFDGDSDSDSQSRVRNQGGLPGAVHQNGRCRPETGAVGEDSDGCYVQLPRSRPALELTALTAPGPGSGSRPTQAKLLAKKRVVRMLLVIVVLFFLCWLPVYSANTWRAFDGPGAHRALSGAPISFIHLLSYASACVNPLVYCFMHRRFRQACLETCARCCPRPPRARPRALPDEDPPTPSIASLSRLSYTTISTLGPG
As to the kind of experiment: Displacement of [125I]CCK-8S from CCK2 receptor. The method, boiled down: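 Apparent antagonist equilibrium dissociation constant, reported as its negative logarithm, derived by the Cheng–Prusoff method from the concentration displacing 50% of 125I-CCK-8S (pIC50). Values are ±0.3 log units unless stated otherwise.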
On the technique in general: Loss of bound radioactivity is the signal in a displacement assay; it reports binding, not function.

Series [4] concerns the target T2, Cholecystokinin receptor type A (Homo sapiens, UniProt P32238).
T2 sequence (P32238 whole entry): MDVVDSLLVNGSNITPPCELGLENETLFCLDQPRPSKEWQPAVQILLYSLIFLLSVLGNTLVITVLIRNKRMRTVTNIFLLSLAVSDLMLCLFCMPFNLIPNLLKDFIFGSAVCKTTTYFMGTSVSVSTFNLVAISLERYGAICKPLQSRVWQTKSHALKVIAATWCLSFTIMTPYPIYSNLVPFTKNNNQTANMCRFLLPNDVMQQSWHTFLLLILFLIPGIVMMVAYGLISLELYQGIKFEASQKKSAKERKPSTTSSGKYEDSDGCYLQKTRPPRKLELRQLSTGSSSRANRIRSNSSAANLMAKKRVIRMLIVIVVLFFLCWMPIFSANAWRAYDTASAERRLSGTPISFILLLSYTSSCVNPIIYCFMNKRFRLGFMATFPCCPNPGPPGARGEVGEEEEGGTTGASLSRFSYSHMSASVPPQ
As to the kind of experiment: Binding affinity to CCK1 receptor.

`O=C(c1ccc(Br)cc1NS(=O)(=O)c1cccc2nsnc12)N1CCCCC1`: the remaining at 0.5 h in series [1] worked out at 29%; in series [2] it was 0%.

A word on the Ki: it is a dissociation constant, usually derived from enzyme kinetics or from competition with a known ligand. Higher therefore signals lower affinity. Take `O=C(NCc1ccc(S(=O)(=O)Nc2cc(Br)ccc2C(=O)N2CCCCC2)s1)c1ccccc1`: the inhibitory constant (Ki) in series [3] was 6.31 µM. Also, the remaining at 0.5 h in series [1] and in series [2] was 0% each time.

`COC(=O)c1sc(C(F)(F)F)c(-c2ccccc2)c1S(=O)(=O)Nc1cc(Br)ccc1C(=O)N1CCCCC1`: the inhibitory constant (Ki) in series [3] is 7.94 µM. Besides, the remaining at 0.5 h in series [1] and in series [2] was 0% each time.

In turn, `COC(=O)c1c(C)oc(C)c1S(=O)(=O)Nc1cc(Br)ccc1C(=O)N1CCCCC1` had a Ki in series [3] of 0.501 µM. For the same molecule, the remaining at 0.5 h in series [1] worked out at 11%; in series [2] it was 0%.

As for `O=C(c1ccc(Br)cc1NS(=O)(=O)c1c(F)cccc1F)N1CCCCC1`, the affinity in series [3] corresponds to a Ki of 0.501 µM. Further, the results for the remaining at 0.5 h in series [1] and in series [2] were 78% and 77%, respectively.

For `O=C(c1ccc(Br)cc1NS(=O)(=O)c1ccc(C(F)(F)F)cc1Cl)N1CCCCC1`, the Ki in series [3] is 0.631 µM. Besides, the remaining at 0.5 h in series [1] stood at 49%; in series [2], 44%.

`CSc1nccc(-c2ccc(S(=O)(=O)Nc3cc(Br)ccc3C(=O)N3CCCCC3)s2)n1` had a Ki in series [3] of 3.16 µM. Further, the remaining at 0.5 h in series [1] was 39%; in series [2], 63%.

In series [3], `O=C(c1ccc(Br)cc1NS(=O)(=O)c1sc(Cl)cc1Br)N1CCCCC1` showed an inhibitory constant (Ki) of 0.794 µM. Besides, the remaining at 0.5 h worked out at 68% in series [1] and 2% in series [2].

Regarding `Cc1ccc(S(=O)(=O)Nc2cc(Br)ccc2C(=O)N2CCCCC2)cc1[N+](=O)[O-]`, affinity in series [3] was put at a Ki of 2 µM. Moreover, the remaining at 0.5 h in series [1] worked out at 25%; in series [2], 3%.

The molecule `N#Cc1cccc(S(=O)(=O)Nc2cc(Br)ccc2C(=O)N2CCCCC2)c1` gave a Ki in series [3] of 5.01 µM. The remaining at 0.5 h in series [1] is 100%; in series [2], 7%.

With `Cc1nnc(-c2cccc(S(=O)(=O)Nc3cc(Br)ccc3C(=O)N3CCCCC3)c2)o1`, the inhibitory constant (Ki) in series [3] was 7.94 µM. Besides, the values for the remaining at 0.5 h in series [1] and in series [2] were 66% and 0%, respectively.

As for `Cc1nc(-c2ccc(S(=O)(=O)Nc3cc(Br)ccc3C(=O)N3CCCCC3)s2)cs1`, the Ki in series [3] was 3.98 µM. Also, the remaining at 0.5 h in series [1] was found to be 47%; in series [2] it was 5%.

Turning to `O=C(c1ccc(Br)cc1NS(=O)(=O)c1c(Cl)nc2sccn12)N1CCCCC1`, affinity in series [3] was put at a Ki of 1.58 µM. In addition, the values for the remaining at 0.5 h in series [1] and in series [2] were 100% and 7%, respectively.

`O=C(c1cc(Cl)ccc1NS(=O)(=O)c1cccc2nsnc12)N1CCCCC1` gave a Ki in series [4] greater than 10 µM.

In series [3], `O=C(c1ccc(Br)cc1NS(=O)(=O)c1ccc2nsnc2c1)N1CCCCC1` had an inhibitory constant (Ki) of 5.01 µM. Also, the remaining at 0.5 h in series [1] came to 23%; in series [2], 13%.

On to `O=C(c1ccc(Br)cc1NS(=O)(=O)c1ccc2c(c1)OCCCO2)N1CCCCC1`, for which affinity in series [3] was put at a Ki of 2.51 µM. For the same molecule, the values for the remaining at 0.5 h in series [1] and in series [2] were 9% and 41%, respectively.

Turning to `COC(=O)c1sccc1S(=O)(=O)Nc1cc(Br)ccc1C(=O)N1CCCCC1`, the affinity in series [3], expressed as Ki, was 1.58 µM. Further, the results for the remaining at 0.5 h in series [1] and in series [2] were 37% and 3%, respectively.

`O=C(c1ccc(Br)cc1NS(=O)(=O)c1csc2ccccc12)N1CCCCC1` showed an inhibition constant (Ki) in series [3] of 3.16 µM. In addition, the figures for the remaining at 0.5 h in series [1] and in series [2] were 19% and 23%, respectively.

`COC(=O)c1cc(S(=O)(=O)Nc2cc(Br)ccc2C(=O)N2CCCCC2)oc1C`: the inhibition constant Ki in series [3] was 5.01 µM. The values for the remaining at 0.5 h in series [1] and in series [2] were 100% and 10%, respectively.

The molecule `COC(=O)c1csc(S(=O)(=O)Nc2cc(Br)ccc2C(=O)N2CCCCC2)c1OC` gave an inhibition constant Ki in series [3] of 5.01 µM. Moreover, the remaining at 0.5 h in series [1] and in series [2] was 0% in each case.

In series [3], `O=C(c1ccc(Br)cc1NS(=O)(=O)c1ccc(-c2cc(C(F)(F)F)on2)s1)N1CCCCC1` had an inhibitory constant (Ki) of 5.01 µM. Also, the remaining at 0.5 h in series [1] turned out to be 87%; in series [2], 89%.

`Cc1c(S(=O)(=O)Nc2cc(Br)ccc2C(=O)N2CCCCC2)cnn1-c1ccccc1` gave an inhibition constant (Ki) in series [3] of 7.94 µM. Moreover, the figures for the remaining at 0.5 h in series [1] and in series [2] were 30% and 85%, respectively.
